Kir21 inh: Kir2.1 (mouse) channel inhibition. B-score at 10 µM. 310,000 compounds, 0.85% hits. AID 1672. P35561. HEK293-Kir2.1, FluxOR thallium flux fluorescence; active compounds read low;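 active = fluorescence ratio B-score at or below minus 3 SD of library scores, with starting-brightness B-score within 2 SD, cut at about -4.2 in these data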;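 also: channel flux triggered by added potassium and thallium sulfate stimulus; B-score of peak minus minimum fluorescence over baseline after thallium stimulus; more negative B-score means stronger Kir2.1 block with less thallium influx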
Target sequence (P35561 whole entry, looked up): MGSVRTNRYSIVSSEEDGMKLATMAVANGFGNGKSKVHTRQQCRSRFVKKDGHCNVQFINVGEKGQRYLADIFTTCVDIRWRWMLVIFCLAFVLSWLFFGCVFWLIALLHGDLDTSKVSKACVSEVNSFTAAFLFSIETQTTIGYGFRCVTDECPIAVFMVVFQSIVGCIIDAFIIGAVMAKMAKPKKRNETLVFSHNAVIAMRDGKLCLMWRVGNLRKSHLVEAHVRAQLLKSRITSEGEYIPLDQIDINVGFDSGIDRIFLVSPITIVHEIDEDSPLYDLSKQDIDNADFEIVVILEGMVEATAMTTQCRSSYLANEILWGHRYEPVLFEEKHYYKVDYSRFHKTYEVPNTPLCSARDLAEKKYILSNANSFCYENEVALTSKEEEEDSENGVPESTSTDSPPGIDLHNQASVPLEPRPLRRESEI
SR-BI HDL uptake: blocks mouse SR-BI lipid uptake from DiI-HDL. inhibition, % at 12.5 µM. 320,000 compounds, 0.96% hits. ldlA[mSR-BI] CHO cells, DiI-HDL uptake fluorescence, 3 h. Q61009;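 active = mean replicate inhibition of at least 70% and a set share of replicates each scoring 70 or more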;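 also: 0% = median of neutral control wells and 100% = median of positive control wells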
ANO1 block: inhibitors of mouse TMEM16A calcium-activated chloride channel; 310,000 compounds, 1.2% hits; HEK293 TMEM16A/YFP iodide influx fluorescence, ionomycin; normalized B-score (activity score, 25-100; higher = stronger inhibition) at 10 µM; AID 588511;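 active = ratio plate-corrected score three or more library SD toward inhibition, starting fluorescence score within five deviations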;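 also: score derived from kinetic fluorescence span divided by baseline fluorescence per well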
TMEM16A act: mouse TMEM16A channel activation, primary screen; B-score at 10 µM; AID 623877; Q8BHY3; HEK293 TMEM16A/YFP-H148Q/I152L, iodide quench fluorescence; active compounds read low; 340,000 compounds, 0.3% hits;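 active = fluorescence-ratio B-score plate-corrected deviation score at least 3 library SD below zero, with starting fluorescence score within 5 deviations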;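 also: channel opened by trigger with iodide after compound preincubation; score built on the fluorescence ratio of max minus min over baseline; more negative score means more quench and so TMEM16A activation or potentiation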
SR-BI DiI-HDL act: activators of SR-BI mediated HDL lipid uptake; CHO ldlA[mSR-BI] cells, DiI-HDL uptake fluorescence, 3 h; 100 = double the neutral-control signal; activation, % at 12.5 µM; 320,000 compounds, 0.096% hits; AID 504775;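 active = mean replicate activation of at least 60% and every replicate at or above 60%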;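 also: 0% = median plate neutral-control signal and 100% = twice that signal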
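system = CHO ldlA[mSR-BI] cells, LDL receptor-null, SR-BI overexpressing | medium = Ham's F12 with 0.5% BSA, HEPES 25 mM, pH 7.4 | probe or stimulus = DiI-HDL 10 µg/mL | compound dosing = single-point compound dose | incubation = compound exposure 3 h, 37 °C | technique = DiI fluorescence, bottom read | read-out = cell-associated DiI fluorescence as measure of HDL uptake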
FID counter: fluorescent intercalator displacement, NS3 helicase counter-screen; DNA fluorescent intercalator displacement, fluorescence; inhibition, % at 7.9 µM; 290,000 compounds, 0.17% hits; AID 1845; in the data active = inhibition above about 37%;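 also: 0% = vehicle and 100% = reference compound; higher means more ethidium bromide displaced from hairpin DNA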
* marks the source's active call; other numbers are inactive results; i = inactive; ? = inconclusive; . = no result shown. Compounds with a hit are over-represented: about 3% of the library has one in this group of screens.

SMILES | Kir21 inh | SR-BI HDL uptake | ANO1 block | TMEM16A act | SR-BI DiI-HDL act | FID counter
NS(=O)(=O)c1ccc(Oc2ccc(S(N)(=O)=O)cc2)cc1 | 0.69 | -2 | i | -4.9* | 2 | 14
Cc1ccsc1/C=N\NC(=O)Cn1nnc2ccccc21 | -0.11 | -17 | i | i | 17 | -8
O=C(c1cccc(S(=O)(=O)N2CCN(c3ccc(F)cc3)CC2)c1)N1CCCC(C(F)(F)F)C1 (configuration not stated) | 0.92 | 9 | 25* | i | -9 | .
CCOC(=O)c1c(CSc2ccsc2)n(C)c2cc(Br)c(O)c(CN(C)C)c12 | -7.1* | . | i | i | . | 9
C=CCn1c(COc2ccccc2)nnc1SCc1ccc(C#N)cc1 | -11* | 50 | i | i | -50 | -29
CCOc1ccc(C(=O)Nc2cccc(-c3nc4cccnc4o3)c2)cc1Cl | -0.4 | 83* | i | i | -83 | -2
COC(=O)[C@@]12CCCCN1[C@H](c1ccc(-c3ccc(C(C)=O)cc3)c(OC)c1)[C@@H]1C(=O)N(C)C(=O)[C@@H]12 | -0.88 | -61 | i | i | ? | .
Cc1ccc(NC(=O)c2ccc3ccccc3n2)cc1S(=O)(=O)N1CCOCC1 | -0.5 | 95* | i | i | -95 | -10
O=[N+]([O-])c1ccc(-c2c(-c3ccccc3)ncc3cc(F)ccc23)cc1 | . | 86* | . | i | -86 | .
CCC(C)C(NC(=O)C1CCC(C)CC1)C(=O)Nc1ccc(OC)cc1 (configuration not stated) | -0.02 | . | i | i | . | -20
Cc1ccc(S(=O)(=O)CCSc2n[nH]c(=O)n2-c2ccc3c(c2)OCCO3)cc1 | -0.78 | . | i | i | . | -25
C#CCSc1nnc(C)c(C)n1 | 0.58 | -18 | i | i | 18 | .
O=C(CSCc1ccccc1)NCCc1ccc(F)cc1 | 0.94 | -11 | i | i | 11 | -14
Nc1c(C(=O)Nc2ccccc2)sc2nc3c(c(-c4ccco4)c12)CCC3 | -2.3 | 80* | i | i | -80 | -10
CC(C)(C)OC(=O)N1CCC[C@H]1c1nnc(SCc2ccccc2Cl)o1 | -8* | -8 | i | i | 8 | -38
Cc1ccc(-c2c(C)cc3oc(=O)cc(-c4ccccc4)c3c2C)cc1 | . | 78* | . | i | -78 | .
CN(CCc1ccccn1)C(=O)CC1C(=O)NCCN1Cc1cccc(F)c1 (configuration not stated) | -0.27 | -25 | i | i | 25 | -8
CC(C)CNC(=S)N1CCC(Cc2ccccc2)CC1 | 0.63 | 2 | i | i | -2 | -29
N#C/C(=C\c1cccs1)Sc1nc2ccccc2s1 | -0.08 | 3 | i | -20* | -3 | -6
Cc1ccc(C(O)(CNCc2ccccc2)c2ccccc2)cc1 (configuration not stated) | -11* | 11 | i | i | -11 | 16
CC1CCCC(NC(=O)C2CCN(S(=O)(=O)c3cccc4nonc34)CC2)C1C (configuration not stated) | 0.83 | 2 | i | i | -2 | -14
Cc1ccccc1NS(=O)(=O)c1cc(C(=O)NCCC2=CCCCC2)ccc1C | -0.01 | 17 | i | i | -17 | -23
COc1ccccc1C(=O)NC(=O)COC(=O)c1ccc([N+](=O)[O-])cc1 | 0.93 | -6 | i | i | 6 | .
COCCNc1ccc([N+](=O)[O-])cc1C(=O)NC1CCCc2ccccc21 (configuration not stated) | -0.45 | 79* | i | i | -79 | -22
O=C(NNC(=S)NC(=O)c1cccc([N+](=O)[O-])c1)c1ccc(O)cc1 | -0.03 | 7 | i | i | -7 | -1
SMILES | Kir21 inh | SR-BI HDL uptake | ANO1 block | TMEM16A act | SR-BI DiI-HDL act | FID counter
Cc1ccc(OCC(O)CN2CCC(Cc3ccccc3)CC2)c(C)c1 (configuration not stated) | -4.6* | 2 | i | i | -2 | 33
O=C(CSc1nc(-c2ccc(F)cc2)cc(C(F)(F)F)n1)NCCN1CCOCC1 | 0.17 | 73* | i | i | -73 | -3
O=C(NCc1ccc2c(c1)OCO2)c1cccc(F)c1 | -0.48 | -21 | i | i | 21 | -1
NS(=O)(=O)c1ccc(CCNC(=O)COC(=O)CC(c2ccccc2)c2ccccc2)cc1 | -5.1* | 6 | i | i | -6 | -30
COCCN(C(=O)COC(=O)Cc1c[nH]c2ccccc12)c1c(N)n(Cc2ccccc2)c(=O)[nH]c1=O | -0.28 | 0 | i | i | 0 | .
CN(C)CCC(Oc1ccccc1OCc1ccccc1)c1ccccc1 (configuration not stated) | -4.6* | -9 | i | i | 9 | .
CC(=O)c1ccc(N2CCN(C(=O)c3ccccc3SCC(=O)NCc3ccco3)CC2)c(F)c1 | . | -4 | . | i | 4 | .
Cc1cc(C)c(O)c(-c2cc(C(=O)Nc3cccnc3)[nH]n2)c1 | 1.1 | . | i | i | . | -15
COc1ccc(Nc2nc(N3CCN(C)CC3)nc3ccccc23)c(OC)c1 | 0.85 | 12 | i | i | -12 | 46*
Cc1nc(CN(C)C(=O)CC2C(=O)NCCN2Cc2ccc(-c3ccccc3)cc2)cs1 (configuration not stated) | -0.04 | 9 | i | i | -9 | -44
COC(=O)c1ccccc1S(=O)(=O)N1CCC(C(=O)NC2CCCCC2C)CC1 (configuration not stated) | . | -2 | . | i | 2 | .
CC(=O)C1=C(C)NC(SCC(N)=O)=C(C#N)C1CC(C)C (configuration not stated) | -0.7 | -10 | i | i | 10 | -7
Clc1ccc(Cn2ncc3c(N4CCCC4)ncnc32)cc1 | 0.04 | 19 | i | i | -19 | -19
CC(C)(C)C(=O)Nc1sc2c(c1C#N)CCC2 | -0.74 | 0 | i | i | 0 | -1
CCOc1ccc(S(=O)(=O)N=C(c2ccccc2)N2CCOCC2)cc1 | . | -2 | . | i | 2 | .
O=C(Nc1ccccc1C(=O)N/N=C/c1ccco1)c1ccccc1Cl | 0.09 | -8 | 100* | i | 8 | -2
COc1cc(C(=O)NCC2(c3ccccc3)CCCC2)cc(OC)c1OC | 0.07 | 3 | i | i | -3 | -37
CC(=O)c1c(C)[nH]c(C(=O)Nc2cccc(S(=O)(=O)N(C)c3ccccc3)c2)c1C | -0.65 | 80* | i | i | -80 | -6
COc1ccc(OC)c(-c2csc(NC(=O)COC(=O)c3ccc(NC(=O)CC#N)cc3)n2)c1 | . | 63 | . | i | -63 | .
Cc1nn2c3ccccc3n(Cc3ccccc3)c2nc1=O | 3.2 | -6 | i | -20* | 6 | -5
Cc1cc(C(=O)NCC(=O)OCC(=O)NCC2CCCO2)ccc1[N+](=O)[O-] (configuration not stated) | . | -10 | . | i | 10 | .
CCN(CC)CCNC(=O)c1ccc(NC(=O)COc2ccc3c(c2)CCC3)cc1 | . | 4 | . | i | -4 | .

Screening data as filed in PubChem.
